In data set [1] the test system is Pseudomonas luteola. Kind of data set: Antimicrobial activity against Pseudomonas luteola LAM expressing blaLUT-1 by Etest method. Format: functional.
Data set [2] has as its system Escherichia coli. Put plainly: Antimicrobial activity against Escherichia coli DH10B by Etest method. The following applies: K-12 DH10B. Format: functional.
The test system of data set [3] is Pseudomonas luteola. Put plainly: Antimicrobial activity against Pseudomonas luteola expressing blaLUT-2 to blaLUT-6 by Etest method. Format: functional.
Data set [4] deals with Escherichia coli. Kind of data set: Antimicrobial activity against Escherichia coli DH10B transfected with pBK-L3 expressing blaLUT-1 by Etest method. Format: functional. The following applies: K-12 DH10B.
Data set [5] concerns Pseudomonas luteola. Put plainly: Antimicrobial activity against Pseudomonas luteola LAM expressing blaLUT-1 by Etest method in presence of 4 ug/ml clavulanic acid. Format: functional.
The subject of data set [6] is Escherichia coli. Put plainly: microbe, parasite or virus in culture. The following applies: K-12 DH10B.
Data set [7] deals with Escherichia coli. Kind of data set: Antimicrobial activity against Escherichia coli DH10B by Etest method in presence of 4 ug/ml clavulanic acid. Format: functional. The following applies: K-12 DH10B.
In data set [8] the test system is Pseudomonas luteola. Put plainly: Antimicrobial activity against Pseudomonas luteola expressing blaLUT-2 to blaLUT-6 by Etest method in presence of 4 ug/ml clavulanic acid. Format: functional.
The test system of data set [9] is Pseudomonas luteola. Put plainly: Antimicrobial activity against Pseudomonas luteola by Etest method. Format: functional.
Data set [10] concerns Pseudomonas luteola. Put plainly: Antimicrobial activity against Pseudomonas luteola by disk diffusion method. Format: functional. The gist of the method:
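Disk diffusion panel of 32 antimicrobial drugs tested on P. luteola clinical isolates and the type strain. Isolates were identified by API-20 NE and by sequencing of PCR-amplified rrs and rpoB.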

Data set [11] deals with Pseudomonas luteola. Kind of data set: Antimicrobial activity against Pseudomonas luteola LAM expressing blaLUT-1 by Etest method in presence of 4 ug/ml Tazobactam. Format: functional.
Data set [12] deals with Escherichia coli. Put plainly: Antimicrobial activity against Escherichia coli DH10B transfected with pBK-L3 expressing blaLUT-1 by Etest method in presence of 4 ug/ml Tazobactam. Format: functional. The following applies: K-12 DH10B.
Data set [13] has as its system Escherichia coli. Kind of data set: Antimicrobial activity against Escherichia coli DH10B by Etest method in presence of 4 ug/ml Tazobactam. Format: functional. The following applies: K-12 DH10B.
In data set [14] the test system is Pseudomonas luteola. Put plainly: Antimicrobial activity against Pseudomonas luteola expressing blaLUT-2 to blaLUT-6 by Etest method in presence of 4 ug/ml Tazobactam. Format: functional.
Data set [15] relates to Escherichia coli. Put plainly: Antimicrobial activity against Escherichia coli DH10B by Etest method in presence of 2 ug/ml clavulanic acid. The following applies: K-12 DH10B. Format: functional.
Data set [16] concerns Pseudomonas luteola. Put plainly: Antimicrobial activity against Pseudomonas luteola expressing blaLUT-2 to blaLUT-6 by Etest method in presence of 2 ug/ml clavulanic acid. Format: functional.
The subject of data set [17] is Escherichia coli. Kind of data set: Antimicrobial activity against Escherichia coli DH10B transfected with pBK-L3 expressing blaLUT-1 by Etest method in presence of 2 ug/ml clavulanic acid. Format: functional. The following applies: K-12 DH10B.
The subject of data set [18] is Pseudomonas luteola. Kind of data set: Antimicrobial activity against Pseudomonas luteola LAM expressing blaLUT-1 by Etest method in presence of 2 ug/ml clavulanic acid. Format: functional.
Substrate in data set [19]: CC(C)(O/N=C(\C(=O)N[C@@H]1C(=O)N2C(C(=O)[O-])=C(C[n+]3ccccc3)CS[C@H]12)c1csc(N)n1)C(=O)O
Put plainly: (§1) Ratio of kcat/Km for Pseudomonas luteola LAM Beta-lactamase LUT-1. An outline of the steps: (§2)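 LUT-1 was purified from E. coli DH5α(pBK-L3) grown for 18 h at 37°C in 2× yeast-tryptone broth with kanamycin 20 μg/ml and amoxicillin 32 μg/ml. Purification used Q Sepharose ion exchange, then Superose 12 gel filtration, with purity checked by SDS-PAGE. Km and kcat were determined by a computerized microacidimetric method, each three times, with coefficients of variation not exceeding 15%.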

Substrate in data set [20]: CC1(C)S[C@@H]2[C@H](NC(=O)[C@H](N)c3ccc(O)cc3)C(=O)N2[C@H]1C(=O)O
The data set is described as §1. An outline of the steps:
as §2

Substrate in data set [21]: CC1(C)S[C@@H]2[C@H](NC(=O)Cc3ccccc3)C(=O)N2[C@H]1C(=O)O
Described as §1. An outline of the steps: as §2

Substrate in data set [22]: CCN1CCN(C(=O)N[C@@H](C(=O)N[C@@H]2C(=O)N3[C@@H]2SC(C)(C)[C@@H]3C(=O)O)c2ccccc2)C(=O)C1=O
Described as §1. The gist of the method: as §2

Substrate in data set [23]: C[C@H]1[C@H](NC(=O)/C(=N\OC(C)(C)C(=O)O)c2csc(N)n2)C(=O)N1S(=O)(=O)O
Described as §1. An outline of the steps: as §2

Substrate in data set [24]: CO/N=C(\C(=O)N[C@@H]1C(=O)N2C(C(=O)O)=C(COC(N)=O)CS[C@H]12)c1ccco1
The description is as §1. The gist of the method:
as §2

Substrate in data set [25]: CO/N=C(\C(=O)N[C@@H]1C(=O)N2C(C(=O)O)=C(COC(C)=O)CS[C@H]12)c1csc(N)n1
The data set is described as §1. An outline of the steps: as §2

Substrate in data set [26]: CC(=O)OCC1=C(C(=O)O)N2C(=O)[C@@H](NC(=O)Cc3cccs3)[C@H]2SC1
Described as §1. The gist of the method: as §2

Substrate in data set [27]: CC1(C)S[C@@H]2[C@H](NC(=O)[C@H](C(=O)O)c3ccsc3)C(=O)N2[C@H]1C(=O)O
The data set is described as §1. The gist of the method: as §2

Substrate in data set [28]: CC(C)(O/N=C(\C(=O)N[C@@H]1C(=O)N2C(C(=O)[O-])=C(C[n+]3ccccc3)CS[C@H]12)c1csc(N)n1)C(=O)O
Kind of data set: (§3) Activity of Pseudomonas luteola LAM Beta-lactamase LUT-1. The gist of the method: as §2

Substrate in data set [29]: CC1(C)S[C@@H]2[C@H](NC(=O)[C@H](N)c3ccc(O)cc3)C(=O)N2[C@H]1C(=O)O
The description is as §3. The gist of the method: as §2

Substrate in data set [30]: CC1(C)S[C@@H]2[C@H](NC(=O)Cc3ccccc3)C(=O)N2[C@H]1C(=O)O
Described as §3. The gist of the method:
as §2

Substrate in data set [31]: CCN1CCN(C(=O)N[C@@H](C(=O)N[C@@H]2C(=O)N3[C@@H]2SC(C)(C)[C@@H]3C(=O)O)c2ccccc2)C(=O)C1=O
The description is as §3. The gist of the method: as §2

Substrate in data set [32]: C[C@H]1[C@H](NC(=O)/C(=N\OC(C)(C)C(=O)O)c2csc(N)n2)C(=O)N1S(=O)(=O)O
The data set is described as §3. An outline of the steps:
as §2

Substrate in data set [33]: CO/N=C(\C(=O)N[C@@H]1C(=O)N2C(C(=O)O)=C(COC(N)=O)CS[C@H]12)c1ccco1
The description is as §3. An outline of the steps: as §2

Substrate in data set [34]: CO/N=C(\C(=O)N[C@@H]1C(=O)N2C(C(=O)O)=C(COC(C)=O)CS[C@H]12)c1csc(N)n1
Described as §3. The gist of the method:
as §2

Substrate in data set [35]: CC(=O)OCC1=C(C(=O)O)N2C(=O)[C@@H](NC(=O)Cc3cccs3)[C@H]2SC1
The data set is described as §3. The gist of the method:
as §2

Substrate in data set [36]: CC1(C)S[C@@H]2[C@H](NC(=O)[C@H](C(=O)O)c3ccsc3)C(=O)N2[C@H]1C(=O)O
The description is as §3. The gist of the method:
as §2

In brackets after ≈: the same amount, converted by molar mass. Activity calls are given as the source filed them. The calls are words filed in the database; no cut-off is given here.

Turning to `CC(C)(O/N=C(\C(=O)N[C@@H]1C(=O)N2C(C(=O)[O-])=C(C[n+]3ccccc3)CS[C@H]12)c1csc(N)n1)C(=O)O` [CEFTAZIDIME], the MIC turned out to be 0.5 µg/mL (≈ 0.915 µM) against Pseudomonas luteola [1]; 0.125 µg/mL (≈ 0.229 µM) with Escherichia coli [2]; 0.5 µg/mL (≈ 0.915 µM) with Pseudomonas luteola [3]; 1 µg/mL (≈ 1.83 µM) against Escherichia coli [4]; 0.25 µg/mL in the data set on Pseudomonas luteola [5]; 0.5 µg/mL (≈ 0.915 µM) against Escherichia coli [6]. Besides, the MIC in the data set on Escherichia coli [7] and in the data set on Pseudomonas luteola [8] was 0.25 µg/mL in each case.

With `CC(=O)OCC1=C(C(=O)O)N2C(=O)[C@@H](NC(=O)Cc3cccs3)[C@H]2SC1` [CEPHALOTHIN], the MIC against Pseudomonas luteola [1] turned out to be 64 µg/mL (≈ 161 µM); against Escherichia coli [2] it was 4 µg/mL (≈ 10.1 µM); in the data set with Pseudomonas luteola [3], 128 µg/mL (≈ 323 µM); against Escherichia coli [4] it was 32 µg/mL (≈ 80.7 µM).

As for `O=C(O)c1cn(C2CC2)c2cc(N3CCNCC3)c(F)cc2c1=O` [CIPROFLOXACIN], in the data set with Pseudomonas luteola [9], the MIC amounted to 0.032 µg/mL (≈ 0.0966 µM).

In the case of `C[C@@H](O)[C@H]1C(=O)N2C(C(=O)O)=C(SCCNC=N)C[C@H]12` [IMIPENEM ANHYDROUS], the MIC in the data set with Pseudomonas luteola [1] and against Pseudomonas luteola [3] was 0.25 µg/mL (≈ 0.835 µM) throughout.

In the case of `CCn1cc(C(=O)O)c(=O)c2ccc(C)nc21` [NALIDIXIC ACID], the outcome in the data set with Pseudomonas luteola [10] was inactive. For the same molecule, the MIC in the data set on Pseudomonas luteola [9] amounted to 16 µg/mL (≈ 68.9 µM).

On to `CCN1CCN(C(=O)N[C@@H](C(=O)N[C@@H]2C(=O)N3[C@@H]2SC(C)(C)[C@@H]3C(=O)O)c2ccccc2)C(=O)C1=O` [PIPERACILLIN], for which the MIC was 2 µg/mL (≈ 3.86 µM) with Pseudomonas luteola [1]; 1 µg/mL in the data set on Pseudomonas luteola [11]; 1 µg/mL with Escherichia coli [12]; 1 µg/mL (≈ 1.93 µM) against Escherichia coli [2]; 2 µg/mL (≈ 3.86 µM) in the data set on Pseudomonas luteola [3]; 8 µg/mL (≈ 15.5 µM) with Escherichia coli [4]. In addition, the MIC with Escherichia coli [13] and with Pseudomonas luteola [14] was 1 µg/mL each time.

As to `CC1(C)S[C@@H]2[C@H](NC(=O)[C@H](C(=O)O)c3ccsc3)C(=O)N2[C@H]1C(=O)O` [TICARCILLIN], the MIC worked out at 8 µg/mL (≈ 20.8 µM) in the data set on Pseudomonas luteola [1]; 2 µg/mL in the data set on Escherichia coli [15]; 2 µg/mL (≈ 5.2 µM) in the data set with Escherichia coli [2]; 8 µg/mL (≈ 20.8 µM) in the data set on Pseudomonas luteola [3]; 256 µg/mL (≈ 666 µM) against Escherichia coli [4]; 2 µg/mL with Pseudomonas luteola [16]. Moreover, the values for the MIC in the data set with Escherichia coli [17] and in the data set on Pseudomonas luteola [18] were 16 µg/mL and 4 µg/mL, respectively.

B1: Beta-lactamase (Pseudomonas luteola), Q670S6 (protein)
chain: MNVILNRRTFLLASAVVSASYSLGTLAGANRDDASFQDRLAKLEQQLNGRLGVCAIDTANGAQLGYRANERFAMNSTFKVMLASAFLARSQDEPGLLEERLTYTRADLVTYSPVTEKHVSTGMTVAELCAAGIQYSDNTAANVLMKKLGGPEAVTAFARSIGDTHFRLDRWETELNSAIPGDPRDTSTPQAMAMSLQRLALGDMLAADKQHQLQAWLKGNTTGGKRIRAGVPAGWQVGDKTGTGDYGSANDVAILWPPRRAPVVLALYSALENQQAEARNDVLADAARIVAEWVTG
For the molecule B1, the kcat/Km turned out to be 40000 M⁻¹ s⁻¹ in data set [19]; 1.05e+06 M⁻¹ s⁻¹ in data set [20]; 3.87e+06 M⁻¹ s⁻¹ in data set [21]; 1.14e+06 M⁻¹ s⁻¹ in data set [22]; 40000 M⁻¹ s⁻¹ in [23]; 1.19e+07 M⁻¹ s⁻¹ in data set [24]. The kcat/Km was 5.25e+06 M⁻¹ s⁻¹ in data set [25], 2.59e+07 M⁻¹ s⁻¹ in [26] and 360000 M⁻¹ s⁻¹ in data set [27]. For the same molecule, the Km was 35 µM in data set [28]; 20 µM in data set [29]; 8 µM in data set [30]; 7 µM in data set [31]; 40 µM in data set [32]; 24 µM in [33]. Also, the results for the Km in data set [34], in data set [35] and in data set [36] were 86 µM, 21 µM and 14 µM, respectively. The kcat was 1.3 s⁻¹ in data set [28]; 21 s⁻¹ in data set [29]; 31 s⁻¹ in [30]; 8 s⁻¹ in [31]; 1.5 s⁻¹ in data set [32]; 286 s⁻¹ in data set [33]. Also, the kcat in data set [34] was found to be 452 s⁻¹; in [35], 543 s⁻¹; in data set [36], 5 s⁻¹.

The record behind these values is ChEMBL document CHEMBL1212770, “Molecular and biochemical characterization of the natural chromosome-encoded class A beta-lactamase from Pseudomonas luteola” (Antimicrob Agents Chemother, 2010).
